Each structure is given as a SMILES string. Calls of active or inactive are those of the source. No cut-off for these calls is given here. Where only a bound is given, the exact number is not on record here.

In assay [1] the target is T1, Tyrosine-protein phosphatase non-receptor type 1 (Rattus norvegicus) (UniProt P20417).
T1 sequence (whole entry): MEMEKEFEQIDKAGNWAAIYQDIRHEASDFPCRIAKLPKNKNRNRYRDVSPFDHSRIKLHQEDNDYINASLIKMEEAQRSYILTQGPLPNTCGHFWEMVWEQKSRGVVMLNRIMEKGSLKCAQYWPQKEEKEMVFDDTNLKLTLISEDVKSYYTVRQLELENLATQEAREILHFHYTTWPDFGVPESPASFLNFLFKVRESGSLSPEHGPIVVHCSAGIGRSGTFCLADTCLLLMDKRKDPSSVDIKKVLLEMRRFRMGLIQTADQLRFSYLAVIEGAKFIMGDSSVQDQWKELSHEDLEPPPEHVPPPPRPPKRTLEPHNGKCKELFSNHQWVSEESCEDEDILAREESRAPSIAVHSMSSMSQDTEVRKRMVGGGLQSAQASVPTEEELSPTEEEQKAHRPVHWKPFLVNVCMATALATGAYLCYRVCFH
As to the kind of experiment: Inhibition of PTP1B in rat L6 cells assessed as insulin-induced Akt phosphorylation at 5 to 10 uM preincubated for 2 hrs followed by insulin challenge for 10 mins by Western blotting analysis. Format: cell-based. The procedure, abridged:
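Rat L6 myoblasts were differentiated in DMEM with 2% FBS and used as myotubes 5–7 days later. They were serum-starved 2 h, treated with compound 2 h (0.2% DMSO vehicle), then given 10 nM insulin for 10 min. Lysates were run on 8% SDS-PAGE and immunoblotted for phospho-Akt (Ser473), with β-actin as loading control.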

The target in assay [2] is Receptor-type tyrosine-protein phosphatase F (Homo sapiens, UniProt P10586). Briefly: Inhibition of LAR (unknown origin).
Receptor-type tyrosine-protein phosphatase F, sequence (P10586 whole entry): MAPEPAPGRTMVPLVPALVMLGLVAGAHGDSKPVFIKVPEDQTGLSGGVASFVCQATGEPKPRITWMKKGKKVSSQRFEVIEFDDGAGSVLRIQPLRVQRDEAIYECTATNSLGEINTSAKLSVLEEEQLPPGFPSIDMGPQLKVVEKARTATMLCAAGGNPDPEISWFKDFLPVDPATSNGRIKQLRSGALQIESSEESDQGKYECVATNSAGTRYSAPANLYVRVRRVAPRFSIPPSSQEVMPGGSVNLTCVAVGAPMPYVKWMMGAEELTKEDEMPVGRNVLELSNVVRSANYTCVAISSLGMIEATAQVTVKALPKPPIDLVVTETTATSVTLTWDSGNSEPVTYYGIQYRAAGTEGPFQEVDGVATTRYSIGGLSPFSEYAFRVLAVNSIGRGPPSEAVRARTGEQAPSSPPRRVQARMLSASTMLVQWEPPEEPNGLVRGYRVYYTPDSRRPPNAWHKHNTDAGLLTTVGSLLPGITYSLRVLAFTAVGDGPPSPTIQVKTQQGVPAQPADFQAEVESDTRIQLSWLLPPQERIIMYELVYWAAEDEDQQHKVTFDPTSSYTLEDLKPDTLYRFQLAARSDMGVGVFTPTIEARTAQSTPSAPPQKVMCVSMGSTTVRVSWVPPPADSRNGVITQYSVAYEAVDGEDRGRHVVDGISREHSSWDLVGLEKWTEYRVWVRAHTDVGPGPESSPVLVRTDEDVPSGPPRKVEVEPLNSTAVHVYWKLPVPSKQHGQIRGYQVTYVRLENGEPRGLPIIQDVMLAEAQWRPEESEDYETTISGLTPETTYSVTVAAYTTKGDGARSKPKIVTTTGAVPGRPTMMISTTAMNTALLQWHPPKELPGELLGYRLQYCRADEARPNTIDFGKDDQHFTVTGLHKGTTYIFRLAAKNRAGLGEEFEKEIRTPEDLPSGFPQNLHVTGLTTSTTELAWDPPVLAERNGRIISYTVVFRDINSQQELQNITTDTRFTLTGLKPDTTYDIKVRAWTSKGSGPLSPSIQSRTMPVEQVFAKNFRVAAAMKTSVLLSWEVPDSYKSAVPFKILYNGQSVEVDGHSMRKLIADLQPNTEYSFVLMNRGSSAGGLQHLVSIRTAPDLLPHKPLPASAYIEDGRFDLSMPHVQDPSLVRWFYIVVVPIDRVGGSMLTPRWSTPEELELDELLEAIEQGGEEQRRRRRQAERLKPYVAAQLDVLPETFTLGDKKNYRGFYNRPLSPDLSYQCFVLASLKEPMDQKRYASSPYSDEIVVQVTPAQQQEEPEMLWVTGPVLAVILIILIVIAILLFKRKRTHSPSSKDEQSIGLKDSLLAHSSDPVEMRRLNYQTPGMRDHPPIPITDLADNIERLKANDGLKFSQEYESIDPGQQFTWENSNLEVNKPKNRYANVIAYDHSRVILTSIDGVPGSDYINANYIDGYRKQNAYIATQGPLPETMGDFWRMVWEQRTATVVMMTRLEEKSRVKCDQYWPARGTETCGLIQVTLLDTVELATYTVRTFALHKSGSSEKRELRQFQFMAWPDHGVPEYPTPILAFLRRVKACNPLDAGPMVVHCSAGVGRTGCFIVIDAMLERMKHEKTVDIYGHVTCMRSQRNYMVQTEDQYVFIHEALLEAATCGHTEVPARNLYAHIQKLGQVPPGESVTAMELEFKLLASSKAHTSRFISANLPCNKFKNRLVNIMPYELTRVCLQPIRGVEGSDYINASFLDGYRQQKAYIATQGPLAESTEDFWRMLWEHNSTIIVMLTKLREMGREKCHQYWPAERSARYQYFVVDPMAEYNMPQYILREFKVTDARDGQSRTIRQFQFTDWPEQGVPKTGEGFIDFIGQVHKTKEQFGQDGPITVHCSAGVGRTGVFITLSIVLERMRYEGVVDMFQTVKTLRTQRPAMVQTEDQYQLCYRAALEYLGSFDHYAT
A further assay is filed under the species Homo sapiens. As to the kind of experiment: Selectivity ratio of IC50 for TCPTP (unknown origin) to IC50 for GST-tagged PTP1B (unknown origin).
For assay [3], the target named is T1, Tyrosine-protein phosphatase non-receptor type 1 (Rattus norvegicus). As to the kind of experiment: Inhibition of PTP1B in rat L6 cells assessed as insulin-stimulated 2-deoxy-[3H]-deoxy-glucose uptake at 10 uM preincubated for 2 hrs followed by insulin challenge for 30 mins. It counts as cell-based. The procedure, abridged:
(§1)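 Differentiated L6 myotubes were serum-starved 2 h, treated with compound, then stimulated with 10 nM insulin for 30 min. Cells were washed in HEPES-buffered saline, pH 7.4, and incubated 15 min with 2-deoxy-[3H]-glucose. After ice-cold PBS washes they were lysed in 0.1% Triton X-100 and radioactivity was counted. Data are averages of at least three independent replicates.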

Assay [4] deals with T2, Tyrosine-protein phosphatase non-receptor type 2 (Homo sapiens, UniProt P17706).
T2 sequence (P17706 whole entry): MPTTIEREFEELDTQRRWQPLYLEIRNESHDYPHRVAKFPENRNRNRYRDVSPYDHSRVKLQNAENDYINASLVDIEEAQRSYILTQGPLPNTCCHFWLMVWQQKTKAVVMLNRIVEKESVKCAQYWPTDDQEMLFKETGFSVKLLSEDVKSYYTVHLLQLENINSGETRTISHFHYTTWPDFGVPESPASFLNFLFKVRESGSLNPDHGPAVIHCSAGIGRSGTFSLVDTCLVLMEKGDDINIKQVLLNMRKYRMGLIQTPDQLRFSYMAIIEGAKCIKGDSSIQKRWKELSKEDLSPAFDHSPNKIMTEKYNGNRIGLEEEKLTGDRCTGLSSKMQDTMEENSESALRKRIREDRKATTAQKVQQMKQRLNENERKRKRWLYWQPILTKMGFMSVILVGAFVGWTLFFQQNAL
As to the kind of experiment: Inhibition of TCPTP (unknown origin).

Assay [5] addresses T3, Tyrosine-protein phosphatase non-receptor type 1 (Homo sapiens, UniProt P18031).
T3 sequence (P18031 whole entry): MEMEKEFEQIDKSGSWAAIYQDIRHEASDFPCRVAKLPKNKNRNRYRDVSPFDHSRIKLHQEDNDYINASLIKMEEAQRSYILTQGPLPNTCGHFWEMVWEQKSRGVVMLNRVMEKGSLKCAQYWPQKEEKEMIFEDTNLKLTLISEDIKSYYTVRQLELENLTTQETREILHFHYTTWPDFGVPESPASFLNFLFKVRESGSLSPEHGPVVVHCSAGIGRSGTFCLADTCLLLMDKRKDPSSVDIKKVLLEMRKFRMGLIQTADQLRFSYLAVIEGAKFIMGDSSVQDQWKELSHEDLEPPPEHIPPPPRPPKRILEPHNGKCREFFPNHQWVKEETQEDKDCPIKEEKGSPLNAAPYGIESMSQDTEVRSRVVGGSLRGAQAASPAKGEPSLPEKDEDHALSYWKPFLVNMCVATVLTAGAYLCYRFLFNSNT
Briefly: Inhibition of GST-tagged PTP1B (unknown origin) using pNPP as substrate measured for 2 mins by colorimetric analysis.

The target of assay [6] is T4, Tyrosine-protein phosphatase non-receptor type 11 (Homo sapiens, UniProt Q06124).
T4 sequence (Q06124 whole entry): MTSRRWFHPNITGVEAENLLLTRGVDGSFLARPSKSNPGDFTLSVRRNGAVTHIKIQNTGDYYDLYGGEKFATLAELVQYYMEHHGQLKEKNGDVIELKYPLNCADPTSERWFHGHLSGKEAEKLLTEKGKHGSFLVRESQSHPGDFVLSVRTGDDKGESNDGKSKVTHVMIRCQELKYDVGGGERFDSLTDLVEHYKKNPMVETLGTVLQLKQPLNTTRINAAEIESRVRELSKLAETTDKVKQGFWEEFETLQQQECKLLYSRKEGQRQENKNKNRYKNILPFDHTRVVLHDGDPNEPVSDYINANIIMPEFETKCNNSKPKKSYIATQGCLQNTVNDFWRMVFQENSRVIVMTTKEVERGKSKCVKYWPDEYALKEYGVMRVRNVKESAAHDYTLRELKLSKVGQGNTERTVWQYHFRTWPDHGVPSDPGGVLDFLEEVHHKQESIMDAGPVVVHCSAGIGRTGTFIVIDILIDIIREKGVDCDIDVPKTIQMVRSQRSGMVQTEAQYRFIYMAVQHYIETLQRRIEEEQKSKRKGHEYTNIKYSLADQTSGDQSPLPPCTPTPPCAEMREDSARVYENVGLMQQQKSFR
Briefly: Inhibition of SHP-2 (unknown origin).

For assay [7], the target named is T1, Tyrosine-protein phosphatase non-receptor type 1 (Rattus norvegicus). As to the kind of experiment: Inhibition of PTP1B in rat L6 cells assessed as insulin-stimulated 2-deoxy-[3H]-deoxy-glucose uptake preincubated for 2 hrs followed by insulin challenge for 30 mins. Format: cell-based. The procedure, abridged:
as §1

In assay [8] the target is Tyrosine-protein phosphatase non-receptor type 6 (Homo sapiens, UniProt P29350). Briefly: Inhibition of SHP-1 (unknown origin).
Tyrosine-protein phosphatase non-receptor type 6, sequence (P29350 whole entry): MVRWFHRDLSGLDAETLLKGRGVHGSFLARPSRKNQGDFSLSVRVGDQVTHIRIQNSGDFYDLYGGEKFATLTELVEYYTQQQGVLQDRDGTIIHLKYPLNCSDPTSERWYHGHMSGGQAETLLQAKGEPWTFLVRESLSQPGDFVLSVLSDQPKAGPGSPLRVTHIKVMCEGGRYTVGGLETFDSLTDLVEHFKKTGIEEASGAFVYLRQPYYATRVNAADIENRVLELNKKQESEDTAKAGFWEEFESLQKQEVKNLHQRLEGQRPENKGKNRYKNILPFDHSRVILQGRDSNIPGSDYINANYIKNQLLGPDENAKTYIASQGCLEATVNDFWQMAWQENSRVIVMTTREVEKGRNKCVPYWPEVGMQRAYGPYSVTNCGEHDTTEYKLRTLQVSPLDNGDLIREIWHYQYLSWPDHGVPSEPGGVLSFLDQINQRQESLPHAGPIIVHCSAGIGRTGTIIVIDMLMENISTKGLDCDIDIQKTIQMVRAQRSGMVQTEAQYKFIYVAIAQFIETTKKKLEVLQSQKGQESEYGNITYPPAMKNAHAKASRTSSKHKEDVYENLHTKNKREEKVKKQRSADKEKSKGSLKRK
Assay [9] deals with T1, Tyrosine-protein phosphatase non-receptor type 1 (Rattus norvegicus). Briefly: Inhibition of PTP1B in rat L6 cells assessed as insulin-induced Akt phosphorylation at 20 uM preincubated for 2 hrs followed by insulin challenge for 10 mins by Western blotting analysis in presence of wortmannin. It counts as cell-based. The procedure, abridged:
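Differentiated L6 myotubes were pretreated with 250 nM wortmannin to block PI3K. They then received 20 μM compound for 2 h and were stimulated with or without 10 nM insulin. Akt phosphorylation was read by immunoblot of lysates with anti-phospho-Akt (Ser473).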
Background: A western blot detects proteins with antibodies after separation by electrophoresis.

Assay [10] has the same target. Briefly: Inhibition of PTP1B in rat L6 cells assessed as insulin-stimulated 2-deoxy-[3H]-deoxy-glucose uptake at 20 uM preincubated for 2 hrs followed by insulin challenge for 30 mins. Format: cell-based. The procedure, abridged:
as §1

`O=C(CCc1c[nH]c2ccccc12)N[C@@H](Cc1ccc(OCc2ccccc2)cc1)c1nc(C(=O)Nc2cc(F)ccc2C(=O)O)c(-c2ccccc2)s1`: in [1], the inhibition entry was “Active”. Also, the IC50 was over 20 µM in assay [2]; 1.42 µM in assay [4]; 0.54 µM in assay [5]; 9.89 µM in assay [6]; 12.6 µM in assay [8]. The Ratio IC50 in the assay filed under Homo sapiens was determined as 2.6. The inhibition was 40% in [3], “Dose-dependent effect” in [7] and 86% in assay [10]. In [9], the inhibition entry is “inactive”.

A word on the inhibition: it is the drop in the measured response relative to a control, in per cent. Usually IC50 stands for the concentration that inhibits the measured activity by half.

Source of the values: ChEMBL document CHEMBL2434820, “Design, synthesis, and biological evaluation of novel 2-ethyl-5-phenylthiazole-4-carboxamide derivatives as protein tyrosine phosphatase 1B inhibitors with improved cellular efficacy” (Eur J Med Chem, 2013).
